Measurements from ChEMBL document CHEMBL5653626 (ChemMedChem, 2016).

Key:
[1] = target: T1, Solute carrier family 2, facilitated glucose transporter member 2 (Homo sapiens, UniProt P11168); experiment: (§1) Inhibition of human GLUT2 expressed in CHO cells assessed as reduction in fructose uptake by measuring decrease in ATP production incubated for 15 mins in presence of oxidative phosphorylation inhibitor rotenone by CellTiter-Glo Luminescent Cell Viability Assay; format: cell-based
T1 sequence (P11168 whole entry): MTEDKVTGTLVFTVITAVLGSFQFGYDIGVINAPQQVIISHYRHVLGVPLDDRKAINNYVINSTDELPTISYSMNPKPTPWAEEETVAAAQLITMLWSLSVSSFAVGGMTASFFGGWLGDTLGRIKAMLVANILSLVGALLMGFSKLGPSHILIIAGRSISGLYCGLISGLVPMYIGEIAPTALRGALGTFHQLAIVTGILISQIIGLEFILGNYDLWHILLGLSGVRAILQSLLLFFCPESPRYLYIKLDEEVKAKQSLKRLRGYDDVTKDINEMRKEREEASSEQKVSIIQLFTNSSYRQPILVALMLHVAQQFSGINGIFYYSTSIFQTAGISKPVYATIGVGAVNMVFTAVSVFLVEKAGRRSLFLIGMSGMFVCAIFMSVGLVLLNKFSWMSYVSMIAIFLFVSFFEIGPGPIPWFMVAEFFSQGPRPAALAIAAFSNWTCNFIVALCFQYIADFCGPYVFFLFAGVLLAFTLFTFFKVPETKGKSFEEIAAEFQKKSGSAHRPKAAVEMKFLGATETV

[2] = Clearance in rat hepatocytes; format: ADME, cell-based, Hepatocyte
[3] = Clearance in human liver microsomes; format: ADME, Microsome
[4] = Stability in human liver microsomes assessed as maximum bioavailability; format: ADME, Microsome; details: read-out: Fmax
[5] = Stability in mouse liver microsomes assessed as maximum bioavailability; format: ADME, Microsome; details: read-out: Fmax
[6] = target: T2, Solute carrier family 2, facilitated glucose transporter member 1 (Homo sapiens, UniProt P11166); experiment: Inhibition of human GLUT1 expressed in human DLD-1 cells assessed as reduction in glucose uptake by measuring decrease in ATP production incubated for 15 mins in presence of oxidative phosphorylation inhibitor rotenone by CellTiter-Glo Luminescent Cell Viability Assay; format: cell-based
T2 sequence (P11166 whole entry): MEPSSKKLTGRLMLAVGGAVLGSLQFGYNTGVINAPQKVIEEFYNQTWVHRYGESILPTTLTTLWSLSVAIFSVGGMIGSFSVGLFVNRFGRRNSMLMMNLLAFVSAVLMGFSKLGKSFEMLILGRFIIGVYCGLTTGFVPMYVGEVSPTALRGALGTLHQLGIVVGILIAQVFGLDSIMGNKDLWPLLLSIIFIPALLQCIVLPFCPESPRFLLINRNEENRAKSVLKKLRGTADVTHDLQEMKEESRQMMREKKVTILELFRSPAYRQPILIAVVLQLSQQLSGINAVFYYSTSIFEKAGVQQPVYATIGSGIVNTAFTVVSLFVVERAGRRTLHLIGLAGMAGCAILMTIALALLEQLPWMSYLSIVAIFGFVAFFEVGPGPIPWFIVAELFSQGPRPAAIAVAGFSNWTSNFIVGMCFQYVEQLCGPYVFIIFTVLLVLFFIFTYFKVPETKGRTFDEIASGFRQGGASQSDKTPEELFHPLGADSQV

[7] = target: T3, Solute carrier family 2, facilitated glucose transporter member 3 (Homo sapiens, UniProt P11169); experiment: Inhibition of human GLUT3 expressed in human GLUT1-/- DLD-1 cells assessed as reduction in glucose uptake by measuring decrease in ATP production incubated for 15 mins in presence of oxidative phosphorylation inhibitor rotenone by CellTiter-Glo Luminescent Cell Viability Assay; format: cell-based
T3 sequence (P11169 whole entry): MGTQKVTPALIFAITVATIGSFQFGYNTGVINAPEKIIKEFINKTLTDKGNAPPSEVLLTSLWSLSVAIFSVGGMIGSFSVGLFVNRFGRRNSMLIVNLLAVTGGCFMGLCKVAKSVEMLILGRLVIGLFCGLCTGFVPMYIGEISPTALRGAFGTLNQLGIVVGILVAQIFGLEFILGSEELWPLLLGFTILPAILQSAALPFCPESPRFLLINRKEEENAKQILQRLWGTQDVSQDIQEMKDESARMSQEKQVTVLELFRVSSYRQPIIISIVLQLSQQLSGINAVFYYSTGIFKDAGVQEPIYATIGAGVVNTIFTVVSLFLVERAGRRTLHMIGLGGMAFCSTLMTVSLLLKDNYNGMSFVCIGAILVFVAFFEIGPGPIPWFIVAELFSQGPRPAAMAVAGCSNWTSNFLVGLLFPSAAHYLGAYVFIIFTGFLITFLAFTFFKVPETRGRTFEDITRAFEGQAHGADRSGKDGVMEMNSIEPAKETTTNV

[8] = target: T4, Solute carrier family 2, facilitated glucose transporter member 4 (Homo sapiens, UniProt P14672); experiment: as §1, with “GLUT4” for “GLUT2”, “glucose” for “fructose”, “preincubated” for “incubated”, “for 20 mins followed by glucose addition and measured after” for “for”; format: cell-based
T4 sequence (P14672 whole entry): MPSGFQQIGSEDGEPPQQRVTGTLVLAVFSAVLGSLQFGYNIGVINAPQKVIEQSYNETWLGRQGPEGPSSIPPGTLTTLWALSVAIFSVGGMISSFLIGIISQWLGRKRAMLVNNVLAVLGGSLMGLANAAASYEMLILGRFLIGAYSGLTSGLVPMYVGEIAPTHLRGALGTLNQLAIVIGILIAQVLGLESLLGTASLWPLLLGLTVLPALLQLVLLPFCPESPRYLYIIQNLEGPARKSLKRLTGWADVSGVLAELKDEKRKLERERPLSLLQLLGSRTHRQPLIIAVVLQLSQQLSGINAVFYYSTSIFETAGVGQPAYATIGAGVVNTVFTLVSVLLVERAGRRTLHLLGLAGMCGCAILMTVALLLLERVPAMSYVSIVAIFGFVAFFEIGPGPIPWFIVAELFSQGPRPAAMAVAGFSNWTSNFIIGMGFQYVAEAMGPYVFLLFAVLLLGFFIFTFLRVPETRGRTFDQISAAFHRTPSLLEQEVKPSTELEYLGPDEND

[9] = Stability in rat hepatocytes assessed as maximum bioavailability; format: ADME, Hepatocyte; details: read-out: Fmax
[10] = Clearance in mouse liver microsomes; format: ADME, Microsome
[11] = Clearance in dog liver microsomes; format: ADME, Canis lupus familiaris, Microsome
[12] = Clearance in monkey liver microsomes; format: ADME, Macaca mulatta, Microsome; details: rhesus monkey
[13] = Clearance in rat liver microsomes; format: ADME, Microsome
[14] = Stability in dog liver microsomes assessed as maximum bioavailability; format: ADME, Canis lupus familiaris, Microsome; details: read-out: Fmax
[15] = Stability in monkey liver microsomes assessed as maximum bioavailability; format: ADME, Macaca mulatta, Microsome; details: rhesus monkey, read-out: Fmax
[16] = Stability in rat liver microsomes assessed as maximum bioavailability; format: ADME, Microsome; details: read-out: Fmax
[17] = Clearance in dog hepatocytes; format: ADME, cell-based, Canis lupus familiaris, Hepatocyte
[18] = Stability in dog hepatocytes assessed as maximum bioavailability; format: ADME, Canis lupus familiaris, Hepatocyte; details: read-out: Fmax
[19] = Clearance in human hepatocytes; format: ADME, cell-based, Hepatocyte
[20] = Stability in human hepatocytes assessed as maximum bioavailability; format: ADME, Hepatocyte; details: read-out: Fmax
[21] = Clearance in monkey hepatocytes; format: ADME, cell-based, Macaca mulatta, Hepatocyte; details: rhesus monkey
[22] = Stability in monkey hepatocytes assessed as maximum bioavailability; format: ADME, Macaca mulatta, Hepatocyte; details: rhesus monkey, read-out: Fmax
[23] = Apparent permeability across apical to basolateral side in human Caco-2 cells at 2 uM measured after 2 hrs; format: ADME, cell-based; details: caco-2, 2 h
Procedure, shortened: (§2)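 Bidirectional Caco-2 transport at 2 μm over 2 h, apical→basolateral and basolateral→apical. Apparent permeability (P_app) is taken from compound transport. Efflux ratio is P_app B→A divided by P_app A→B.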

[24] = Stability in dog liver microsomes; format: ADME, Canis lupus familiaris, Microsome
[25] = Volume of distribution at steady state in Wistar rat at 0.3 mg/kg, iv; format: ADME, organism-based; details: in vivo
Procedure, shortened: (§3)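 Single intravenous dose: 0.3 mg kg⁻¹ in male Wistar rats; 0.1 mg kg⁻¹ in female Beagle dogs. Plasma pharmacokinetics gave steady-state volume of distribution.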

[26] = Volume of distribution at steady state in Beagle dog at 0.1 mg/kg, iv; format: ADME, organism-based, Canis lupus familiaris; details: in vivo; procedure, shortened: as §3
[27] = Dose normalized Cmax in Beagle dog at 0.2 mg/kg, po; format: ADME, organism-based, Canis lupus familiaris; details: in vivo
[28] = Efflux ratio of apparent permeability across basolateral to apical side over apical to basolateral side in human Caco-2 cells at 2 uM measured after 2 hrs; format: ADME, cell-based; details: caco-2, 2 h; procedure, shortened: as §2

SMILES | CLhep predicted [2] [mL/min/kg] | CLhep predicted [3] [mL/min/kg] | Fh [4] [%] | Fh [5] [%] | IC50 [6] [µM] | IC50 [7] [µM] | IC50 [8] [µM] | further results
C=C1[C@@H](C)[C@H]2[C@H](Cc3ccccc3)NC(=O)[C@]23OC(=O)/C=C/[C@H](O)CCC[C@@H](C)C/C=C/[C@H]3[C@@H]1O [CYTOCHALASIN B] |  |  |  |  |  |  |  | IC50 [1]: 2.8 µM
Cc1ccc2nc(C)cc(C(=O)Nc3c(C)nn(Cc4ccc(F)cc4)c3C)c2c1 | 61.7 | 20 | 11 | 25 |  |  |  | 
Cc1c(NC(=O)c2cc(C(N)=O)nc3ncccc23)c(C(F)(F)F)nn1Cc1ccc(C#N)cc1 |  |  |  |  | 0.045 | 0.3 | 1 | 
Cc1cccc2nc(C(N)=O)cc(C(=O)Nc3c(C(F)(F)F)nn(Cc4ccc(C#N)cc4)c3C)c12 |  |  |  |  | 0.018 | 0.086 | 0.017 | 
Cc1c(NC(=O)c2cc(C(N)=O)nc3cc(F)ccc23)c(C(F)(F)F)nn1Cc1cnc(C#N)cn1 | 20 | 8.83 | 60 |  | 0.005 |  | 0.016 | Fh [9]: 72%
Cc1c(NC(=O)c2cc(C(N)=O)nc3cc(F)ccc23)c(C(F)(F)F)nn1Cc1ncc(C#N)cn1 | 14.8 | 3.67 | 83 |  | 0.026 |  |  | Fh [9]: 79%
Cc1c(NC(=O)c2cc(C(N)=O)nc3cccc(F)c23)c(C(F)(F)F)nn1Cc1ccc(C#N)cc1 |  |  |  |  | 0.003 | 0.23 | 0.094 | 
Cc1c(NC(=O)c2cc(C(N)=O)nc3cc(F)ccc23)c(C(F)(F)F)nn1Cc1ccc(C#N)cn1 | 0.667 | 3.17 | 86 | 93 | 0.004 |  | 0.62 | Fh [9]: 99%; CLhep predicted [10]: 6 mL/min/kg; CLH [11]: 0.017 mL/min/kg; CLH [12]: 6.7 mL/min/kg; CLH [13]: 6.17 mL/min/kg; Fh [14]: 100%; Fh [15]: 84%; Fh [16]: 91%; CLH [17]: 0.017 mL/min/kg; Fh [18]: 100%; CLH [19]: 0.5 mL/min/kg; Fh [20]: 98%; CLH [21]: 5.33 mL/min/kg; Fh [22]: 88%; Papp [23]: 1.6 ×10⁻⁶ cm/s
Cc1c(NC(=O)c2cc(C(N)=O)nc3cc(F)ccc23)c(C(F)(F)F)nn1Cc1ccc(C#N)cc1 [BAY-876] | 7.67 | 5.33 | 76 | 94 |  |  | 0.29 | Fh [9]: 89%; CLH [12]: 12.7 mL/min/kg; Stability [24]: Stable; Fh [14]: 100%; Fh [15]: 70%; Fh [16]: 74%; CLH [17]: 3.3 mL/min/kg; Fh [18]: 90%; CLH [19]: 6.17 mL/min/kg; Fh [20]: 72%; CLH [21]: 23.3 mL/min/kg; Fh [22]: 46%; Vdss [25]: 0.79 L/kg; Vdss [26]: 1 L/kg; Cmax/dose [27]: 0.93 kg/L
Cc1c(NC(=O)c2cc(C(N)=O)nc3cc(F)ccc23)c(C(C)C)nn1Cc1ccc(C#N)cc1 |  | 14.5 | 34 |  | 0.007 |  |  | 
Cc1ccc2nc(C(N)=O)cc(C(=O)Nc3c(C(F)(F)F)nn(Cc4ccc(C#N)cc4)c3C)c2c1 | 33.3 |  |  | 57 |  |  | 0.12 | Fh [9]: 53%; CLhep predicted [10]: 38.3 mL/min/kg
Cc1c(NC(=O)c2cc(C(N)=O)nc3ccccc23)c(C(F)(F)F)nn1Cc1ccc(C#N)cc1 | 30 | 3.5 | 84 | 74 | 0.006 | 0.58 | 0.17 | IC50 [1]: 69 µM; CLhep predicted [10]: 23.3 mL/min/kg; CLH [11]: 1 mL/min/kg; Fh [14]: 97%; CLH [17]: 1.83 mL/min/kg; Fh [18]: 95%; Ratio [28]: 3.7
Cc1nn(CC2CCOCC2)c(C)c1NC(=O)c1cc(C(F)(F)F)nc2ccc(Br)cc12 |  |  |  |  |  |  |  | IC50 [1]: 8.5 µM
Cc1c(NC(=O)c2cc(C(F)(F)F)nc3ccc(Br)cc23)c(C(F)(F)F)nn1Cc1ccc(F)cc1 | 43.3 |  |  | 59 |  |  |  | CLhep predicted [10]: 36.7 mL/min/kg; Papp [23]: 0.35 ×10⁻⁶ cm/s
Cc1c(NC(=O)c2cc(C(N)=O)nc3ccc(F)cc23)c(C(F)(F)F)nn1Cc1ccc(C#N)cc1 |  |  |  |  | 0.005 | 0.29 | 0.044 | 
Cc1c(NC(=O)c2cc(C(N)=O)nc3cc(F)cc(F)c23)c(C(F)(F)F)nn1Cc1ccc(C#N)cc1 |  |  |  |  | 0.001 | 0.47 | 0.016 | 
Cc1c(NC(=O)c2cc(C(N)=O)nc3cc(F)ccc23)c(C(F)(F)F)nn1Cc1ccc(C(C)(C)C)cc1 [BAY-588] |  |  |  |  |  |  | 0.5 | IC50 [1]: > 10 µM
COc1ccc2nc(C(N)=O)cc(C(=O)Nc3c(C(F)(F)F)nn(Cc4ccc(C#N)cc4)c3C)c2c1 |  |  |  |  |  | 0.11 | 0.013 | 
